Measurements from ChEMBL document CHEMBL1155944 (J Med Chem, 2008).

Experiments:
[1] = system: Oocyte; assay: Activity at rat GABAA alpha-1T129C-beta-2 receptor mutant expressed in Xenopus laevis oocytes assessed as inhibition of GABA-induced current at -60 mV by Two-Electrode voltage clamp method; type: cell-based
[2] = system: Oocyte; assay: Activity at rat GABAA alpha-1R66C-beta-2 receptor mutant expressed in Xenopus laevis oocytes assessed as inhibition of GABA-induced current at -60 mV by Two-Electrode voltage clamp method; type: cell-based
[3] = target: Gamma-aminobutyric acid receptor subunit alpha-3 (Rattus norvegicus, UniProt P18508+P20236+P63079); assay: Agonist activity at rat recombinant GABAA alpha-3-beta-3-gamma-2 receptor expressed in HEK293 cells assessed as normalization of GABA-induced current by whole cell patch-clamp technique; type: functional, cell-based
Gamma-aminobutyric acid receptor subunit alpha-3, sequence (P20236 whole entry, one chain of several): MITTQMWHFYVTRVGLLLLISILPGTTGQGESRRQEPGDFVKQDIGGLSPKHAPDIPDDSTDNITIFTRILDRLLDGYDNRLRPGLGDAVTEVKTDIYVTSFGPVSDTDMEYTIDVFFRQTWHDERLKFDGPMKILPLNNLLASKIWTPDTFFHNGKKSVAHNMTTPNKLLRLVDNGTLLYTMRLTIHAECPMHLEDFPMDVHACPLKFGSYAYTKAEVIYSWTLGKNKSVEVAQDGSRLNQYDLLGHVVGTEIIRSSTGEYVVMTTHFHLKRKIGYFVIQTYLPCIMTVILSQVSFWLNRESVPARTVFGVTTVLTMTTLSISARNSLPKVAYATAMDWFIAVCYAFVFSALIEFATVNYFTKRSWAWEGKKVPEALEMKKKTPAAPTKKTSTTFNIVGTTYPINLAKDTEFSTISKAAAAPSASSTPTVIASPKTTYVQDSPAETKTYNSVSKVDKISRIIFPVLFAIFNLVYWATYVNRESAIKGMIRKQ
Method in brief: (§1)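 HEK293 cells transiently co-transfected (calcium phosphate) with rat αi, β3 and γ2S cDNAs plus EGFP marker; recorded 2 days later by whole-cell patch clamp in HEPES saline pH 7.35.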

[4] = target: Gamma-aminobutyric acid receptor subunit alpha-4 (Rattus norvegicus, UniProt P18508+P28471+P63079); assay: Agonist activity at rat recombinant GABAA alpha-4-beta-3-gamma-2 receptor expressed in HEK293 cells assessed as normalization of GABA-induced current by whole cell patch-clamp technique; type: functional, cell-based; method in brief: as §1
Gamma-aminobutyric acid receptor subunit alpha-4, sequence (P28471 whole entry, one chain of several): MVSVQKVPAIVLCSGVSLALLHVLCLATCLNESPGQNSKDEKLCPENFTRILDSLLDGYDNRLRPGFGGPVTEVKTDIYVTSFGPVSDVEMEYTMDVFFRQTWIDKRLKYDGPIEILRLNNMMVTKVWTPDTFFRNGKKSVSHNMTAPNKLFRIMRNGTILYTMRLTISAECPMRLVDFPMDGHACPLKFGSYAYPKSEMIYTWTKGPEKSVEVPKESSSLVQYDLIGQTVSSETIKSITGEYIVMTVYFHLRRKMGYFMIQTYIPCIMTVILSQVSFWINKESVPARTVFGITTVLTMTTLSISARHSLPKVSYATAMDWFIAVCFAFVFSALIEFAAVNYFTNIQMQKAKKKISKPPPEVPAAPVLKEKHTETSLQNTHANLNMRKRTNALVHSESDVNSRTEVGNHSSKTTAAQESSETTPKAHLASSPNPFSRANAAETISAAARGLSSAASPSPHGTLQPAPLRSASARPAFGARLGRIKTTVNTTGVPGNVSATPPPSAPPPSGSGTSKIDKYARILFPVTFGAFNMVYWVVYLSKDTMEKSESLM

[5] = target: Gamma-aminobutyric acid receptor subunit alpha-3 (Rattus norvegicus) (UniProt P20236); assay: Intrinsic activity at recombinant rat GABAA alpha-3-beta-3-gamma-2 receptor expressed in HEK293 cells assessed as induction of current at 1 mM by whole-cell patch-clamp technique relative to GABA; type: cell-based
Gamma-aminobutyric acid receptor subunit alpha-3 (Rattus norvegicus), sequence (P20236 whole entry): as the sequence (P20236 whole entry, one chain of several) above
Method in brief: (§2)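 Rat αiβ3γ2S receptors transiently expressed in HEK293 cells, with EGFP marking transfected cells, recorded 2 days after transfection. Whole-cell patch clamp in HEPES saline, pH 7.35. Drug applied alone at 1, 10, 100 and 1000 μM. […] Data from at least four cells.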

[6] = species: Rattus norvegicus; assay: Displacement of [3H]Muscimol from GABAA alpha-1-alpha-5 receptor in Sprague-Dawley rat brain cortex membrane at 1 mM
Method in brief: (§3)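 Well-washed membranes from adult male Sprague-Dawley rat cortex or cerebellum (50–200 μg protein). Incubated 60 min on ice in 50 mM Tris/citrate, pH 7.3, with 6 nM [3H]muscimol and test compound. […] Filtered and counted by scintillation. IC50 and pseudo-Hill coefficient obtained by nonlinear regression.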

[7] = target: GABA A receptor alpha-5/beta-3/gamma-2 (Rattus norvegicus, UniProt P18508+P19969+P63079); assay: Agonist activity at rat recombinant GABAA alpha-5-beta-3-gamma-2 receptor expressed in HEK293 cells assessed as normalization of GABA-induced current by whole cell patch-clamp technique; type: functional, cell-based; method in brief: as §1
GABA A receptor alpha-5/beta-3/gamma-2, sequence (P18508 whole entry): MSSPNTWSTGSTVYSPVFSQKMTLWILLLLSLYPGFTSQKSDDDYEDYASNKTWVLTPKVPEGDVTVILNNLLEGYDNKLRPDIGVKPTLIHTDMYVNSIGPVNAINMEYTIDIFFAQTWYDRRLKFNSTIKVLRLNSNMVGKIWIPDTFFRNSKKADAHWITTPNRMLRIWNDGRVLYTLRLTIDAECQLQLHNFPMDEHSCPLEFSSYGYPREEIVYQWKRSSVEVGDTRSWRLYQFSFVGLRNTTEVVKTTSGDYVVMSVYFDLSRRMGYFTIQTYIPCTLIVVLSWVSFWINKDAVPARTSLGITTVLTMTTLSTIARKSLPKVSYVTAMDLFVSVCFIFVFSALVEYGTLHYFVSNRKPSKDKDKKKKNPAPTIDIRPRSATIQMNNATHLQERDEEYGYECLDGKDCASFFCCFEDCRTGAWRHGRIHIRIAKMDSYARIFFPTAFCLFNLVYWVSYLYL
GABA A receptor alpha-5/beta-3/gamma-2, sequence (P19969 whole entry): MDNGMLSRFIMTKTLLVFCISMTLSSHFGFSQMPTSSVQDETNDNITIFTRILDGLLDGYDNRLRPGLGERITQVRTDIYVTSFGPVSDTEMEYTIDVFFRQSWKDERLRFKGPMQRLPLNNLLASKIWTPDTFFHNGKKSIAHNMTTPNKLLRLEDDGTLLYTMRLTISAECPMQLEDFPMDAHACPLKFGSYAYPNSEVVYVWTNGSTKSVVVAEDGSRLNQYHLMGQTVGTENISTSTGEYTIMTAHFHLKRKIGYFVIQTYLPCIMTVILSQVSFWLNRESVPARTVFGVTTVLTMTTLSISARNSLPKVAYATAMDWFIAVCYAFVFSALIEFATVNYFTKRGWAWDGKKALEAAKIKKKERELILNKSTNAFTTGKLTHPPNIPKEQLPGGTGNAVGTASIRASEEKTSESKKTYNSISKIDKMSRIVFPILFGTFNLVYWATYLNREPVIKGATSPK
GABA A receptor alpha-5/beta-3/gamma-2, sequence (P63079 whole entry): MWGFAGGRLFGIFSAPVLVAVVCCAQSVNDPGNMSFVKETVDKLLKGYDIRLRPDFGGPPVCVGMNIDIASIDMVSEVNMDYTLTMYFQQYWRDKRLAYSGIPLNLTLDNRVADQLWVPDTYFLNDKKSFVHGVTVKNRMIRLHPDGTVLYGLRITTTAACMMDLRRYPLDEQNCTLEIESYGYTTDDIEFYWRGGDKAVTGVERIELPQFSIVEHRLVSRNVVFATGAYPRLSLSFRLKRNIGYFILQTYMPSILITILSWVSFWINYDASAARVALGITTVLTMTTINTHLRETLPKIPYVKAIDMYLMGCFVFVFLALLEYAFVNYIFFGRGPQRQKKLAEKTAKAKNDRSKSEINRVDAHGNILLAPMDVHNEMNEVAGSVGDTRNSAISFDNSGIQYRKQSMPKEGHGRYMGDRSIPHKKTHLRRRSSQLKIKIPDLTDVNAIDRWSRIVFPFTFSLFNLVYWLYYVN

[8] = target: Gamma-aminobutyric acid receptor subunit alpha-6 (Rattus norvegicus) (UniProt P30191); assay: Displacement of [3H]Muscimol from GABAAalpha6 receptor in Sprague-Dawley rat brain cerebellum membrane at 100 uM; type: tissue-based; method in brief: as §3
Gamma-aminobutyric acid receptor subunit alpha-6 (Rattus norvegicus), sequence (P30191 whole entry): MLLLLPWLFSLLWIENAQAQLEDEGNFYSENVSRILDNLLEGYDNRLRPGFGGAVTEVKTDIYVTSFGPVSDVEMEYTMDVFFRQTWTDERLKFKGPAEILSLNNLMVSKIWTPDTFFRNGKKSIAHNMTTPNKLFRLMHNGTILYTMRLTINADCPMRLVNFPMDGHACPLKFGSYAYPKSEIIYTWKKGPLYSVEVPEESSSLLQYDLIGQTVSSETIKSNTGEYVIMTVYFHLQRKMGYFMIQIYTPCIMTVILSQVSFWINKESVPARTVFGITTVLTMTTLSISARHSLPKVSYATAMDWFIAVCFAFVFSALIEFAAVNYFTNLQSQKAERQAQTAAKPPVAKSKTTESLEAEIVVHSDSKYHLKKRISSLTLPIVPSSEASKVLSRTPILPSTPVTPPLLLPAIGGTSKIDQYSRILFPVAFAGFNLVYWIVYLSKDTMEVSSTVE

[9] = target: Gamma-aminobutyric acid receptor subunit alpha-4 (Rattus norvegicus) (UniProt P28471); assay: Intrinsic activity at recombinant rat GABAA alpha-4-beta-3-gamma-2 receptor expressed in HEK293 cells assessed as induction of current at 1 mM by whole-cell patch-clamp technique relative to GABA; type: cell-based; method in brief: as §2
Gamma-aminobutyric acid receptor subunit alpha-4 (Rattus norvegicus), sequence (P28471 whole entry): as the sequence (P28471 whole entry, one chain of several) above

[10] = species: Rattus norvegicus; assay: Displacement of [3H]Muscimol from GABAA alpha-1-alpha-5 receptor in Sprague-Dawley rat brain cortex membrane at 100 uM; method in brief: as §3
[11] = target: GABA A receptor alpha-5/beta-3/gamma-2 (Rattus norvegicus) (UniProt P18508+P19969+P63079); assay: Intrinsic activity at recombinant rat GABAA alpha-5-beta-3-gamma-2 receptor expressed in HEK293 cells assessed as induction of current at 1 mM by whole-cell patch-clamp technique relative to GABA; type: cell-based; method in brief: as §2
[12] = target: Gamma-aminobutyric acid receptor subunit alpha-6 (Rattus norvegicus) (UniProt P30191); assay: Displacement of [3H]Muscimol from GABAAalpha6 receptor in Sprague-Dawley rat brain cerebellum membrane at 1 mM; type: tissue-based; method in brief: as §3
[13] = target: Gamma-aminobutyric acid receptor subunit alpha-6 (Rattus norvegicus, UniProt P30191); assay: (§4) Displacement of [3H]Muscimol from GABAAalpha6 receptor in Sprague-Dawley rat brain cerebellum membrane; type: tissue-based; method in brief: as §3
Gamma-aminobutyric acid receptor subunit alpha-6 (Rattus norvegicus, UniProt P30191), sequence (P30191 whole entry): as the sequence (P30191 whole entry) above

[14] = target: Gamma-aminobutyric acid receptor subunit alpha-6 (Rattus norvegicus) (UniProt P30191); assay: as §4; type: tissue-based; method in brief: as §3
[15] = target: Gamma-aminobutyric acid receptor subunit alpha-6 (Rattus norvegicus, UniProt P18508+P30191+P63079); assay: Agonist activity at rat recombinant GABAA alpha-6-beta-3-gamma-2 receptor expressed in HEK293 cells assessed as normalization of GABA-induced current by whole cell patch-clamp technique; type: functional, cell-based
Gamma-aminobutyric acid receptor subunit alpha-6 (Rattus norvegicus, UniProt P18508+P30191+P63079), sequence (P30191 whole entry, the tested form may be a part, one chain of several): as the sequence (P30191 whole entry) above
Method in brief: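 HEK293 cells transiently transfected by calcium phosphate with rat α6 (2 μg), β3 (0.4 μg) and γ2S (0.3 μg) cDNAs plus 1 μg EGFP vector per plate. Whole-cell patch clamp was done 2 days later on EGFP-positive cells in HEPES saline at pH 7.35. Compound was applied alone by fast perfusion at 1, 10, 100 and 1000 μM.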

[16] = target: GABA-A receptor; alpha-1/beta-2/gamma-2 (Rattus norvegicus) (UniProt P18508+P62813+P63138); assay: Intrinsic activity at recombinant rat GABAA alpha-1-beta-3-gamma-2 receptor expressed in HEK293 cells assessed as induction of current at 1 mM by whole-cell patch-clamp technique relative to GABA; type: cell-based; method in brief: as §2
[17] = target: GABA A receptor alpha-2/beta-2/gamma-2 (Rattus norvegicus) (UniProt P18508+P23576+P63138); assay: Intrinsic activity at recombinant rat GABAA alpha-2-beta-3-gamma-2 receptor expressed in HEK293 cells assessed as induction of current at 1 mM by whole-cell patch-clamp technique relative to GABA; type: cell-based; method in brief: as §2
[18] = target: Gamma-aminobutyric acid receptor subunit alpha-6 (Rattus norvegicus) (UniProt P30191); assay: Intrinsic activity at recombinant rat GABAA alpha-6-beta-3-gamma-2 receptor expressed in HEK293 cells assessed as induction of current at 1 mM by whole-cell patch-clamp technique relative to GABA; type: cell-based; method in brief: as §2
[19] = (§5) Displacement of [3H]Muscimol from GABAA alpha-1-alpha-5 receptor in Sprague-Dawley rat brain cortex membrane; method in brief: as §3
[20] = species: Rattus norvegicus; assay: as §5; method in brief: as §3

Compound	inhibition [1] [%]	inhibition [2] [%]	EC50 [3] [mM]	EC50 [4] [µM]	Activity [5]	inhibition [6] [%]	EC50 [7] [µM]	inhibition [8] [%]	Activity [9]	inhibition [10] [%]	Activity [11]	inhibition [12] [%]	IC50 [13] [nM]	logIC50 [14]	EC50 [15] [µM]	Activity [16]	Activity [17]	Activity [18]	IC50 [19] [nM]	logIC50 [20]
CS(=O)(=S)OCCNC(=O)CCCC[C@@H]1SC[C@@H]2NC(=O)N[C@@H]21 (stereo not given in full)	60	75																		
NCc1nnc(O)o1			2.3	128	0.59	104	137	97	0.97	99	0.95	102	1100	0.048	30	0.93	0.88	1.03	1400	0.139
